Tm and folding enthalpy data for 37 sequences are collected here from the array DNA melting data of Ke et al. (doi:10.1101/2024.01.08.574731).

A short description of data set [1]: melting temperature; fluorescence melt of hairpins on a sequencing array, two-state fit, raised by 9.35 °C to match UV melts. Particulars: sodium 0.088 M. Summed up:
(§1)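 Bootstrapped two-state fits yielded melting temperature and folding enthalpy for library hairpins. Cy3 fluorescence, with annealed Cy3 and quencher oligos, was imaged on a sequenced MiSeq flow cell in 50 mM Na-HEPES pH 8.0, 25 mM NaCl in 2.5 °C steps up to 60 °C, and normalised to pre-quench Cy3 and to control constructs. Four replicates were combined by inverse variance, and fitted temperatures were raised by 9.35 °C to match UV melts.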

Data set [2] is described as follows: folding enthalpy; higher = less favourable; fluorescence melt of hairpins on a sequencing array, two-state fit. Particulars: sodium 0.088 M. Summed up:
as §1

With GGCGCTCGAAAGAGGGCC (((.(((....))).))), the Tm in data set [1] was determined as 68.4 °C. Further, in data set [2], the folding enthalpy was -166 kJ/mol.

Consider GGTCCCGAAAGGGCCACC ((((((....)))..))), for which, in data set [1], the Tm was 55 °C. In addition, the folding enthalpy in data set [2] is -48.9 kJ/mol.

In the case of GTAGGGGGAAACCTCTAC ((((.((....)).)))), the Tm in data set [1] is 44.6 °C. Besides, the folding enthalpy in data set [2] was -138 kJ/mol.

On to GCTAGCGAAAGCTCAAGC ((((((....)))..))), for which, in data set [1], the Tm was determined as 38 °C. For the same sequence, the folding enthalpy in data set [2] is -58.5 kJ/mol.

Regarding GCGCAGCGAAAGCCTCGC (((..((....))..))), the Tm in data set [1] worked out at 42.1 °C. In addition, the folding enthalpy in data set [2] is -34.6 kJ/mol.

Consider GAGCAGCGAAAGCTACTC (((.(((....))).))), for which the Tm in data set [1] is 49.6 °C. Also, the folding enthalpy in data set [2] was -93.3 kJ/mol.

Consider GTTGGTGGAAACACTAGC (.(.(((....))).).), for which, in data set [1], the Tm is 27.8 °C. Besides, the folding enthalpy in data set [2] was -41.6 kJ/mol.

As to GGCCTCGGAAACGAGGTC (.(((((....))))).), the Tm in data set [1] was found to be 64.7 °C. In addition, the folding enthalpy in data set [2] is -118 kJ/mol.

With GCCAAGCGAAAGCCAGGC (((..((....))..))), the Tm in data set [1] came out at 54.5 °C. Further, the folding enthalpy in data set [2] was -92.9 kJ/mol.

Regarding GCTCATGGAAACATGGGC ((.((((....)))).)), the Tm in data set [1] was 53 °C. In data set [2], the folding enthalpy is -143 kJ/mol.

With GAAAGCGAAAGCTCCTTC ((((((....)))..))), the Tm in data set [1] amounted to 31.4 °C. The folding enthalpy in data set [2] is -42.7 kJ/mol.

As for GTCTACGAAAGTAGGAC ((((((....))).))), in data set [1], the Tm was 44 °C. Also, the folding enthalpy in data set [2] was -69 kJ/mol.

As for GTGAGTGCGAAAGCACAC (((..(((....)))))), the Tm in data set [1] was found to be 48.6 °C. The folding enthalpy in data set [2] was -52.3 kJ/mol.

In the case of GTTATGTCGAAAGACAAC (((..(((....)))))), the Tm in data set [1] came out at 28.5 °C. Further, the folding enthalpy in data set [2] is -44.5 kJ/mol.

Regarding GGTAACGAAAGTTGACC ((((((....))).))), in data set [1], the Tm amounted to 39.2 °C. Further, in data set [2], the folding enthalpy was -86.2 kJ/mol.

Turning to CGCCCGGAAACGGCGGCG ((((((....)))..))), the Tm in data set [1] came to 55.7 °C. Further, the folding enthalpy in data set [2] is -102 kJ/mol.

On to GCCACGCGAAAGCACGGC (((..((....))..))), for which the Tm in data set [1] came to 61.9 °C. Further, in data set [2], the folding enthalpy is -150 kJ/mol.

Regarding GGTGGCGAAAGCCAAACC ((((((....)))..))), the Tm in data set [1] is 47.2 °C. Moreover, the folding enthalpy in data set [2] is -59.2 kJ/mol.

As to GCGTTAGAAATAACGC ((((((....)))))), the Tm in data set [1] worked out at 57.6 °C. Besides, the folding enthalpy in data set [2] is -158 kJ/mol.

For GAAGACGGAAACGTTTTC (((.(((....))).))), the Tm in data set [1] was 41.1 °C. The folding enthalpy in data set [2] was -136 kJ/mol.

As for GATCGATCGCTCGATC ((((((....)))))), the Tm in data set [1] is 52.4 °C. For the same sequence, the folding enthalpy in data set [2] was -156 kJ/mol.

Turning to GATCCATTCCTGGATC ((((((....)))))), the Tm in data set [1] worked out at 50.3 °C. Moreover, in data set [2], the folding enthalpy was -164 kJ/mol.

In the case of CGGCCGGAAACGGCCCCG ((((((....)))..))), in data set [1], the Tm was determined as 35.4 °C. In addition, in data set [2], the folding enthalpy is -25.1 kJ/mol.

As to GTCCGCGAAAGCGGCGAC ((((((....)))..))), the Tm in data set [1] came to 67 °C. In addition, the folding enthalpy in data set [2] was -44.9 kJ/mol.

For the sequence GATCTGGGCACAGATC ((((((....)))))), the Tm in data set [1] came to 59.3 °C. The folding enthalpy in data set [2] is -167 kJ/mol.

Consider GAACGCCGAAAGGCTTC (((.(((....)))))), for which the Tm in data set [1] was determined as 44.1 °C. In data set [2], the folding enthalpy was -59 kJ/mol.

As to GCAGGGCGAAAGCCAGGC ((..(((....)))..)), the Tm in data set [1] worked out at 60.1 °C. The folding enthalpy in data set [2] was -80.9 kJ/mol.

Turning to GATCTGCCACAGATC ((((((...)))))), in data set [1], the Tm came out at 48.9 °C. For the same sequence, the folding enthalpy in data set [2] was -133 kJ/mol.

In the case of GCCGTCTCGAAAGAGGGC (((..(((....)))))), in data set [1], the Tm is 50.6 °C. Further, the folding enthalpy in data set [2] is -104 kJ/mol.

Turning to GTACGCGCGAAAGCGTAC (((..(((....)))))), the Tm in data set [1] came to 61.3 °C. Moreover, the folding enthalpy in data set [2] was -84.7 kJ/mol.

For the sequence GAGGAACGAAAGTTACTC (((.(((....))).))), in data set [1], the Tm worked out at 54.5 °C. The folding enthalpy in data set [2] is -164 kJ/mol.

Consider GATCCTAGATAGGATC ((((((....)))))), for which, in data set [1], the Tm is 50.8 °C. In data set [2], the folding enthalpy is -151 kJ/mol.

As to GCCGGGCGAAAGCTCCGC ((.(.((....)).).)), in data set [1], the Tm was 45.2 °C. Further, the folding enthalpy in data set [2] was -54.9 kJ/mol.

Consider GCGTAGTAACGC ((((....)))), for which, in data set [1], the Tm came out at 53 °C. Besides, the folding enthalpy in data set [2] was -91.9 kJ/mol.

In the case of GATCCCGAAAGGGTAATC ((((((....)))..))), in data set [1], the Tm worked out at 31.2 °C. The folding enthalpy in data set [2] was -45 kJ/mol.

On to GGTGCCCCGAAAGGGACC (((..(((....)))))), for which the Tm in data set [1] was determined as 47.9 °C. The folding enthalpy in data set [2] was -67.7 kJ/mol.

GCGAGGGCTCGC ((((....)))): the Tm in data set [1] was 51 °C. Besides, in data set [2], the folding enthalpy is -107 kJ/mol.
